Test system: MS2 coat protein
Experiment: apparent Kd, MS2 coat protein; higher = weaker binding; RNA-MaP array; FMN 200 µM where present
Method in brief: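 Two titrations, one without ligand and one with constant ligand, were run with SNAP-549-labelled MS2 coat protein from 0.7 or 1.5 nM, doubling to 3 µM. The targets were designs transcribed by stalled E. coli RNA polymerase on Illumina sequencing-chip clusters, in 100 mM Tris-HCl pH 7.5, 80 mM KCl, 4 mM MgCl2, BSA, DTT, yeast tRNA and Tween-20. The apparent Kd is the median of filtered per-cluster binding-curve fits, with green signal normalised to red-channel RNA signal and control-cluster median Fmax.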

[1] = designed as: OFF switch for flavin mononucleotide, no ligand
[2] = ligand present: flavin mononucleotide, designed as: OFF switch for flavin mononucleotide
[3] = designed as: ON switch for flavin mononucleotide, no ligand
[4] = ligand present: flavin mononucleotide, designed as: ON switch for flavin mononucleotide

UAUAUAUAGUAAGGAUAUGUAGUUAUUUUAUAAACAGAAGGUACUGACAUGAGGAUCACCCAUGUUUUAGUGUGGGCAUGUAGA
apparent Kd [1]: 87.7 nM | apparent Kd [2]: 128 nM

GUGCGGUGAGGAUAUACGUAGGUGAAAAUCUGUGUGCUCCUACAUGAGGAUCACCCAUGUAGAAGGCAUGUCAC
apparent Kd [1]: 15.5 nM | apparent Kd [2]: 27.8 nM

AUAUUGUGAGGAUAUGAACAUAGUAUCGAAAGAUACUAAGUUCAGAAGGCACAUGAGGAUCACCCAUGUUUCUC
apparent Kd [1]: 70.2 nM | apparent Kd [2]: 738 nM

GAGCGAAAGCUCAAUGUCGAUAGCAGAAGGACAUGAAUAACAUGAAUAACAUGAGGAUCACCCAUGUAGGAUAUGCUAUCGACU
apparent Kd [1]: 11.1 nM | apparent Kd [2]: 108 nM

CAGCGAUAGCUGAACAAUCUAUCACAGGAUAUUCAUAAAACAUGAGGAUCACCCAUGUGAAAUUGGGAGAAGGGUGAUAGAUUG
apparent Kd [3]: 10.8 nM | apparent Kd [4]: 5.04 nM

GAAUAAUUGAUCCAUUUUUAAAACAUGAGGAUCACCCAUGUGCAGGAUAUCGUGUGAGUUAAAUACGAGAAGGGCAAGAACUGU
apparent Kd [1]: 201 nM | apparent Kd [2]: 214 nM

UGGUACUAGGGAGGAUAUGGGAAGAUACAUGAGGAUCACCCAUGUUUAAGAAUGUCGAGAGGCAACUAGAAGGCCCUAGUACCU
apparent Kd [3]: 504 nM | apparent Kd [4]: 19.4 nM

AAUAUAAGAGCUGGUAAUCUCAAAACAUGAGGAUCACCCAUGUAGGAUAUCAGCACGAUAAGUGCUGAGAAGGACAUCCAGCUC
apparent Kd [1]: 14.3 nM | apparent Kd [2]: 16.7 nM

UGGUACUAGGGAGGAUAUGGGAAGAUACAUGAGGAUCACCCAUGUUUAAGAAUGCCGAGAGGCAACUAGAAGGCCCUCGUACCU
apparent Kd [3]: 432 nM | apparent Kd [4]: 20.1 nM

AUGUACCUAGGAUAUACAUGAGGAUCACCCAUGUUCCGGGUGCAAUCAAGUUAAUAUUGUAGAAGGAGGUGAAA
apparent Kd [1]: 17 nM | apparent Kd [2]: 31.8 nM

UUAAUAAGUGUGAGGAUAUGCUGGUCCUUGGAUCAGCAGAAGGCACAUGAGGAUCACCCAUGUACAAUAUAUUA
apparent Kd [1]: 33.6 nM | apparent Kd [2]: 215 nM

UGUGUCUGUAGAGGAUAUCCGGGCGUUCGGCUAGGAGAAGGCUGCAACACAUGAGGAUCACCCAUGUAGGUUGUGUCUCCCUAC
apparent Kd [1]: 9.9 nM | apparent Kd [2]: 29.7 nM

AAUAAUUAUUAAGGAUAUGGGUUGAUAACAUGAGGAUCACCCAUGUUAAAUAAGCCGAGAGGCUACUAGAAGGAUAUAUAUAUU
apparent Kd [3]: 1050 nM | apparent Kd [4]: 435 nM

GGUCCGUGUACAUGAGGAUCACCCAUGUCGAUGUUUCCUGGACAGGAUAUAUGCUUAAUACCGACAUAGAAGGGUCCACGUGUG
apparent Kd [3]: 91 nM | apparent Kd [4]: 191 nM

GCGUCAGUUUCACAUGUAAUACAUGAGGAUCACCCAUGUUACUAGGAUAUGUAUUAGAAUUAUCAACAGAAGGAGUAAUGACGC
apparent Kd [1]: 11.1 nM | apparent Kd [2]: 12.8 nM

CAUCAUUCUGUAAGGAUAUUAAUCGAGUGACUUAUUAAGAAGGUACAUGAGGAUCACCCAUGUGGGAGGUGAGG
apparent Kd [1]: 363 nM | apparent Kd [2]: 947 nM

UGGUACUACGGAGGAUAUCAUGUAGAUACAUGAGGAUCACCCAUGUCGUACGAGAGUACGGAGAUUGAGAAGGCCGUAGUACCU
apparent Kd [3]: 30.5 nM | apparent Kd [4]: 15.1 nM

CAGCUGAAUGUGAGGAUAUGUCUAGCUUCGGCUAGACAGAAGGCACAUGAGGAUCACCCAUGUCUCAACAGCUG
apparent Kd [1]: 36.7 nM | apparent Kd [2]: 488 nM

CACCGGUGUACAGGAUAUGCAUCUACGUGGGCUGCAGAAGGGUACAUGAGGAUCACCCAUGUCAACGAAUCCUCAAAUUAGCGA
apparent Kd [1]: 1030 nM | apparent Kd [2]: 1130 nM

UCAUAACAUGAGGAUCACCCAUGUCAGGAUAUGAUACUAUGUACUUCGGUACAUAGUAUCAGAAGGGACAUGCU
apparent Kd [1]: 121 nM | apparent Kd [2]: 18.6 nM

AGUCGGAGCAGAGGAUAUACAUGAGGAUCACCCAUGUAAUAGGAUGAAGCCUGGAAACAGGCAAUGUAGAAGGCUGCUCCGACA
apparent Kd [1]: 60.1 nM | apparent Kd [2]: 589 nM

CAGGUAGACUGAGGAUAUACAAGACUUAGUCUAUCUAGGUCAAAAUCCACAUGAGGAUCACCCAUGUAGAAGGCAGUCUGCCUG
apparent Kd [1]: 17.6 nM | apparent Kd [2]: 46.8 nM

UCAUUUCAGUAAGGAUAUUAAAACAUGACGAUACAUGAGGAUCACCCAUGUUAAGAAGGUACUAAUACAUAUAAUGCAAUGUUC
apparent Kd [1]: 16 nM | apparent Kd [2]: 15 nM

GGUUCCAUCGCAGGAUAUGCUAUCCUUUGGGUAGCAGAAGGGUGAUAACAUGAGGAUCACCCAUGUGGAACCGGGCGUGAGCCC
apparent Kd [3]: 177 nM | apparent Kd [4]: 1050 nM

GCCAGCUCGUGAGGAUAUACAACACUGCUUCGGCAGUGUAUUAAGAUCACAUGAGGAUCACCCAUGUAGAAGGCACGAGCUGAU
apparent Kd [1]: 13.8 nM | apparent Kd [2]: 261 nM

AUUAUUAAAGUGAGGAUAUCUAGAGCUGCGGCUCUAGAGAAGGCACAUGAGGAUCACCCAUGUCUCAAUUAUUA
apparent Kd [1]: 18.7 nM | apparent Kd [2]: 54.4 nM

GCAGGCUUCGAGAAGGACAUGAGGAUCACCCAUGUGCGUGUGAAGCAGCCGUGAGGCUGCAUCAUGUAGGAUAUCGGAGUCUGC
apparent Kd [1]: 70.8 nM | apparent Kd [2]: 573 nM

CUUUAGUAAGGAUAUCAGCUUAGGAGGUUGGUAAUGAGAGCUGAGAAGGUACAUGAGGAUCACCCAUGUUAGUU
apparent Kd [1]: 17.3 nM | apparent Kd [2]: 19.7 nM

UCUAUGAAGAUUCGUCAAUACAGUUAGGAUAUGAGAGACAUGAGGAUCACCCAUGUGCAUGUUGAUUAGAAGGAACAAUUAUCU
apparent Kd [1]: 20.9 nM | apparent Kd [2]: 19.3 nM

AGCUGGAGAGGAUAUACGUGAGUGAUAAAAGUCUGAUAACUACAUGAGGAUCACCCAUGUAGAAGGCUCUGGCA
apparent Kd [1]: 66.2 nM | apparent Kd [2]: 19.4 nM

ACAGGCUUCGAGAAGGACAUGAGGAUCACCCAUGUGCGUGUGAAGCAGCCGUGAGGCUGCAUCAUGUAGGAUAUCGGAGUCUGA
apparent Kd [1]: 75.5 nM | apparent Kd [2]: 559 nM

GUAGCUAUCGGAGGAUAUUCAUGAAACAUGAGGAUCACCCAUGUUAAAUUGGGAGAAGGCCGAUAGCUACAAGAGCGAAAGCUC
apparent Kd [3]: 7.5 nM | apparent Kd [4]: 5.32 nM

GUCGGAAACGACAAUGAUAGGACUGAGGAUAUACAUAAGUAAGUCCACACAUGAGGAUCACCCAUGUAGAAGGCAGUCCUAUCU
apparent Kd [1]: 21.9 nM | apparent Kd [2]: 187 nM

GGAUCGGACAGAGGAUAUACGUGCUAGAGAUACUAGCAAAAUUUCCUCACAUGAGGAUCACCCAUGUAGAAGGCUGUCCUAUCG
apparent Kd [1]: 15.9 nM | apparent Kd [2]: 327 nM

UCAACCAGCGCCGGUUAAACAUGAGGAUCACCCAUGUACUCCAGAAGGCCGCCCAAGAACGGAGUGGAGGAUAUGGAGGUUCUC
apparent Kd [3]: 46.8 nM | apparent Kd [4]: 38.7 nM

GGACAUUUACAGAAGGGCAAUUUAUUUAUUGAUUAUUUAGUUCUGUUUUGCAGGAUAUGUUUUACAUGAGGAUCACCCAUGUCC
apparent Kd [3]: 66.8 nM | apparent Kd [4]: 36.2 nM

GAUUUCGCAUGAGGAUAUGCUCGCAUUUCAAGAGCAGAAGGUAUGUCAUUAGACAUGAGGAUCACCCAUGUAGUUAAGAUUGAA
apparent Kd [3]: 186 nM | apparent Kd [4]: 34.9 nM

GAUUCACAUGAGGAUCACCCAUGUGAGGAUAUAGUGCAGGAGGUGAAUGUCCACCUCUCUAGAAGGCACACGGG
apparent Kd [1]: 22.3 nM | apparent Kd [2]: 23.6 nM

CGCUGAGGCGAGAAGGCACAAGAGUGGUGGCGGACAUGAGGAUCACCCAUGUGAGGAUAUCGCACUUGGCGGUGCCUAAAACUA
apparent Kd [1]: 344 nM | apparent Kd [2]: 39 nM

UCGCCAGGUACAGGAUAUGUGGAUCAGUUAAGUAACUUACUGAACAUGAGGAUCACCCAUGUAUCACAGAAGGGUGCCUCAAAA
apparent Kd [3]: 164 nM | apparent Kd [4]: 11.1 nM

AAGUCUGGACGAGGAUAUCAGUUGUAUCUAGCAUCAACAUGAGGAUCACCCAUGUUGCAAUAGGGUGAGAAGGCGUUUGGGCAA
apparent Kd [3]: 150 nM | apparent Kd [4]: 20.6 nM

GUAGCAAUCGGAGGAUAUUCAUGAUACAUGAGGAUCACCCAUGUUAAUAUGGGAGAAGGCCGAUUGCUACAAGAGCGAAAGCUC
apparent Kd [3]: 47.9 nM | apparent Kd [4]: 8.05 nM

AAGAUGCGGAUAGGAUAUGGAAAUUAAUAAAGACCAGAAGGAUUGGUCACACAACAUGAGGAUCACCCAUGUGUGUGUUGUGAA
apparent Kd [1]: 13.6 nM | apparent Kd [2]: 10.6 nM

CCUAUACAUGAGGAUCACCCAUGUCAGGAUAUAGAAAGCCGCGGAAUAGGCCGCGGCACUAGAAGGGACUGGCU
apparent Kd [1]: 27.5 nM | apparent Kd [2]: 40.5 nM

AGUUAAUAUCGAGGAUAUCCUCAGAAACAUGAGGAUCACCCAUGUAGAAUGGGAGAAGGCGAUAUUAACAGCAUGUUACAUGCA
apparent Kd [3]: 182 nM | apparent Kd [4]: 27.9 nM

AAAAAGUGAGGAUAUCGGAAAAAAAAAAAAAAAAAAAAAAACGAGAAGGCACAUGAGGAUCACCCAUGUAAAAA
apparent Kd [1]: 42.3 nM | apparent Kd [2]: 33.6 nM

ACGGCUAACCCAGUUUAGAUCUCAAGAAGGGUACACUGGGCAAGGUACAUGAGGAUCACCCAUGUACAGGAUAUUGAGAUGAGA
apparent Kd [1]: 12.1 nM | apparent Kd [2]: 34.1 nM

GGGAAUAAACCCGUCUCCGCCCAACCAGAAGGGCACGAUAAUAUUACAUGAGGAUCACCCAUGUUGCAGGAUAUGGUGGGCCUC
apparent Kd [3]: 180 nM | apparent Kd [4]: 76.9 nM

AGACAGAUCGAGAAGGGAACAUGAGGAUCACCCAUGUGGAAGACUUGAUGUUCAGGAUAUCGAAAGCCUGAGUUAGAUGAAUUG
apparent Kd [1]: 26.5 nM | apparent Kd [2]: 115 nM

ACGUGUCGUGUAGGAUAUGACACAGGAAACUGGUCAGAAGGACAUGAGGAUCACCCAUGUAAAGUGUUUAAGGAUGACGUAUGC
apparent Kd [1]: 49.9 nM | apparent Kd [2]: 151 nM

GUCGACCUAUUCGUCAGACUCUCACAGGAUAUACGAUACACAUGAGGAUCACCCAUGUAGAUAACGUAGAAGGGUGAUUCCGGU
apparent Kd [3]: 66.7 nM | apparent Kd [4]: 27.7 nM

GGAGCAACAUGAGGAUCACCCAUGUAGGAUAUCGCUAUUGUAAUCAUGAAACAUGAUUACAAUAGCGAGAAGGACAUAUGCUAA
apparent Kd [1]: 10.6 nM | apparent Kd [2]: 12.5 nM

GCCUGUGAAGGAUAUACAUGAGGAUCACCCAUGUGGCGGAUAUACCCGCCGAGACCGUGUAGAAGGUCAUAGUA
apparent Kd [1]: 44 nM | apparent Kd [2]: 40.8 nM

AAAAGGUUAGGAUAUGCGUGGAAAAAGUGUAUCUAAAAAAAACAUGAGGAUCACCCAUGUAGAAGGGACUUAAA
apparent Kd [1]: 45.3 nM | apparent Kd [2]: 44 nM

UAAAAGUAGGUAGGAUAUCAUCACGGAAGAUCCUGGAUACUUAGUACAUGAGGAUCACCCAUGUAUGAGAAGGACCAGUGUUUG
apparent Kd [1]: 12.5 nM | apparent Kd [2]: 14.8 nM

Source: the EternaBench riboswitch data
